Data published in ChEMBL document CHEMBL1124534, “Synthesis, mechanism of action, and biological evaluation of mitosenes” (1989).
Values after ≈ are worked out from the molar mass of the structure shown.

Columns and labels:
Mus musculus [1] = assay: Mean relative body weight change of treated / mean relative body weight change of control when compound (2 mg/kg/day) administered to inhibit growth of human tumor xenograft GXF 97 was reported at day 28 in nude mice; assay type: functional
Mus musculus [2] = assay: Compound (6 mg/Kg) was evaluated in vivo for antitumor activity against MAC 16 in female NMRI mice on day 4 and ratio of tumor weight of treated to that of control was determined; assay type: functional
Mus musculus [3] = assay: Percent inhibition of compound (50 mg/Kg) was evaluated in vivo for antitumor activity against MAC 13 in female NMRI mice on day 29; assay type: functional
Summary of the method: (§1)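 MAC 13 in female NMRI mice. Drugs were given in arachis oil BP by ip route on day 2 or day 29. % inhibition was derived from treated/untreated control tumor weight (volume); a negative value indicates stimulation.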

A204 = assay: In vitro antitumor activity against A204 rhabdomyosarcoma tumor cell line was determined; assay type: functional; conditions: Homo sapiens, read-out: ID50 (the source's name)
Summary of the method: (§2)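 Cell growth inhibition in vitro measured by the PIT method, with mitomycin C as positive reference.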

WiDr = assay: In vitro antitumor activity against WiDr colon carcinoma tumor cell line was determined; assay type: functional; conditions: Homo sapiens, read-out: ID50 (the source's name); summary of the method: as §2
Mus musculus [4] = assay: Median survival time in days for antitumor activity against P388 Leukemia in CD2 mice at a single dose treatment of 6 mg/kg; assay type: functional
Summary of the method: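 P388 leukemia-bearing mice were given one intraperitoneal injection. The read-out was median survival time in days, reported alongside %T/C and % body weight change.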

Mus musculus [5] = assay: Mean relative body weight change of treated / mean relative body weight change of control when compound (2 mg/kg/day) administered to inhibit growth of human tumor xenograft GXF 97 was reported at day 21 in nude mice; assay type: functional
Mus musculus [6] = assay: Mean relative body weight change of treated / mean relative body weight change of control when compound (2 mg/kg/day) administered to inhibit growth of human tumor xenograft GXF 97 was reported at day 14 in nude mice; assay type: functional
L1210 = assay: In vitro antitumor activity against L1210 lymphocytic leukemia tumor cell line was determined; assay type: functional; conditions: Mus musculus, read-out: ID50 (the source's name)
Summary of the method: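 Inhibition of L1210 leukemia colony formation in vitro, with mitomycin C as positive reference.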

Mus musculus [7] = assay: Ability of intravenously administered compound (2 mg/kg, single dose) to inhibit growth of human tumor xenograft GXF 97 was assessed on day 28 in nude mice
Mus musculus [8] = assay: Compound (40 mg/Kg) was evaluated in vivo for antitumor activity against MAC 16 in female NMRI mice on day 29 and ratio of tumor weight of treated to that of control was determined; assay type: functional
Mus musculus [9] = assay: Percent T/C ([…]) for antitumor activity against P388 Leukemia in CD2 mice at fractioned dose treatment of 1 mg/kg; assay type: functional
Summary of the method: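 P388 leukemia mice dosed intraperitoneally once daily for 9 consecutive days. Median survival time (days) and body weight change were recorded. %T/C was based on survival of treated versus control mice.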

Mus musculus [10] = assay: Percent T/C ([…]) for antitumor activity against P388 Leukemia in CD2 mice at a single dose treatment of 6 mg/kg; assay type: functional
Summary of the method: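 P388 leukemia mice given a single intraperitoneal injection. Median survival time (days) and body weight change were recorded. %T/C was derived from the survival of treated versus control mice.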

Mus musculus [11] = assay: Percent inhibition of compound (6 mg/kg) was evaluated in vivo for antitumor activity against MAC 13 in female NMRI mice on day 2; assay type: functional; summary of the method: as §1
Mus musculus [12] = assay: Median survival time in days for antitumor activity against P388 Leukemia in CD2 mice at fractioned dose treatment of 1 mg/kg; assay type: functional
Summary of the method: (§3)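 P388 leukemia-bearing mice were dosed intraperitoneally once daily for 9 consecutive days (fractioned schedule). The read-out was median survival time in days, reported alongside %T/C and % body weight change.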

Mus musculus [13] = assay: Relative tumor size on day 28 was reported when compound (2 mg/kg/day) administered to inhibit growth of human tumor xenograft GXF 97 in nude mice; assay type: functional
Summary of the method: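 GXF 97 human gastric xenograft grown subcutaneously in nude mice for 24 days, then mice randomized; treatment began 1 day later. Fractioned ip injections on days 1-4, or single iv injection on day 1; 4-5 mice per group. Tumor size from length and width; relative tumor size (% of controls) read at day 28.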

Mus musculus [14] = assay: Compound (6 mg/Kg) was evaluated in vivo for antitumor activity against MAC 13 in female NMRI mice on day 2 and ratio of tumor weight of treated to that of control was determined
Mus musculus [15] = assay: Ability of administered compound (2 mg/kg/day) to inhibit growth of human tumor xenograft GXF 97 was assessed on day 14 in nude mice
Mus musculus [16] = assay: Percentage change in body weight [(day 6 - day 1)/ day 1] for antitumor activity against P388 Leukemia in CD2 mice at fractioned dose treatment of 3 mg/kg; assay type: functional
Summary of the method: (§4)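 Mouse P388 leukemia model. Drugs were given intraperitoneally, either as a single injection or once daily for 9 consecutive days (fractioned schedule). Outcomes were median survival time in days, %T/C, and % body weight change.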

Mus musculus [17] = assay: Body wieght treated/body weight untreated controls of compound (6 mg/kg) was evaluated in vivo for antitumor activity against MAC 16 in female NMRI mice on day 12; assay type: functional
Mus musculus [18] = assay: Body wieght treated/body weight untreated controls of compound (6 mg/kg) was evaluated in vivo for antitumor activity against MAC 16 in female NMRI mice on day 4; assay type: functional
Mus musculus [19] = assay: Compound (40 mg/Kg) was evaluated in vivo for antitumor activity against MAC 16 in female NMRI mice on day 12 and ratio of tumor weight of treated to that of control was determined; assay type: functional
Mus musculus [20] = assay: Median survival time in days for antitumor activity against P388 Leukemia in CD2 mice at fractioned dose treatment of 3 mg/kg; assay type: functional; summary of the method: as §3
Mus musculus [21] = assay: Percent change in body weight [(day 6 - day 1)/ day 1] when P388 Leukemic CD2 mice were treated with a compound (6 mg/Kg); assay type: functional
Mus musculus [22] = assay: Percentage change in body weight [(day 6 - day 1)/ day 1] for antitumor activity against P388 Leukemia in CD2 mice at fractioned dose treatment of 1 mg/kg; assay type: functional; summary of the method: as §4
Mus musculus [23] = assay: Ability of administered compound (2 mg/kg/day) to inhibit growth of human tumor xenograft GXF 97 was assessed on day 21 in nude mice
Mus musculus [24] = assay: Percent T/C ([…]) for antitumor activity against P388 Leukemia in CD2 mice at fractioned dose treatment of 3 mg/kg; assay type: functional; summary of the method: as §4

Q: How did the BWC (Mus musculus [1]) turn out when CO[C@@]12[C@H](COC(N)=O)C3=C(C(=O)C(C)=C(N)C3=O)N1C[C@@H]1N[C@@H]12 [MITOMYCIN] was run?
A: 108.4%

Q: And the T/C (Mus musculus [2])?
A: 60%

Q: What about the I (Mus musculus [3]) of the same compound?
A: 92.6%

Q: What about the IC50 (A204) of the same compound?
A: 0.02 µg/mL (≈ 0.0598 µM)

Q: And the IC50 (WiDr)?
A: 0.031 µg/mL (≈ 0.0927 µM)

Q: And the MST (Mus musculus [4])?
A: 21 days

Q: What about the BWC (Mus musculus [5]) of the same compound?
A: 108.5%

Q: And the BWC (Mus musculus [6])?
A: 108.9%

Q: What about the IC50 (L1210) of the same compound?
A: 0.031 µg/mL (≈ 0.0927 µM)

Q: And the T/C (Mus musculus [7])?
A: 2.6%

Q: And the T/C (Mus musculus [8])?
A: 7.4%

Q: What about the T/C (Mus musculus [9]) of the same compound?
A: 309%

Q: And the T/C (Mus musculus [10])?
A: 191%

Q: And the I (Mus musculus [11])?
A: 88.4%

Q: What about the MST (Mus musculus [12]) of the same compound?
A: 34 days

Q: And the “Relative TS” value (Mus musculus [13])?
A: 17%

Q: What about the T/C (Mus musculus [14]) of the same compound?
A: 11.6%

Q: And the T/C (Mus musculus [15])?
A: 9.9%

Q: And the BWC (Mus musculus [16])?
A: -8%

Q: What about the BW (Mus musculus [17]) of the same compound?
A: 96%

Q: What about the BW (Mus musculus [18]) of the same compound?
A: 106%

Q: And the T/C (Mus musculus [19])?
A: 81%

Q: And the MST (Mus musculus [20])?
A: 21 days

Q: And the BWC (Mus musculus [21])?
A: -18.1%

Q: What about the BWC (Mus musculus [22]) of the same compound?
A: -5.4%

Q: What about the T/C (Mus musculus [23]) of the same compound?
A: 4.1%

Q: And the T/C (Mus musculus [24])?
A: 191%
